The source of these data is ChEMBL document CHEMBL3352191, “Synthesis of sulfonamides with effective inhibitory action against Porphyromonas gingivalis γ-carbonic anhydrase” (Bioorg Med Chem Lett, 2014).

The test in a line: Inhibition of Porphyromonas gingivalis gamma-carbonic anhydrase expressed in Escherichia coli preincubated for 15 mins by stopped flow CO2 hydration assay. In a few lines:
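CO2 hydration followed by stopped-flow with phenol red (0.2 mM) read at 557 nm. Buffer was 20 mM Hepes pH 7.4 with 20 mM NaBF4 for ionic strength, and CO2 was 1.7–17 mM. Initial rates came from ≥6 traces of the first 5–10% of reaction over 10–100 s, with uncatalyzed rate subtracted. Inhibitor was diluted in water from 10 mM stock and preincubated with enzyme 15 min at rt. KI came from nonlinear least squares plus Cheng–Prusoff, mean of ≥3 determinations.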
Consider `CC(C)(C)OC(=O)/N=C(\NCCCC(=O)NCCc1ccc(S(N)(=O)=O)cc1)NC(=O)OC(C)(C)C`, for which the Ki stood at 0.0906 µM.
Next, `CC(=O)NC(CCCCNC(=N)N)C(=O)NCCc1ccc(S(N)(=O)=O)cc1` (stereo not given): 0.37 µM; `CC(C)(C)OC(=O)/N=C(\NCCCC(=O)NCc1ccc(S(N)(=O)=O)cc1)NC(=O)OC(C)(C)C`: 0.074 µM; `CC(=O)NC(CCCCN)C(=O)NCCc1ccc(S(N)(=O)=O)cc1` (stereo not given): 0.0705 µM.
Next, `CC(=O)NC(CCCCNC(=O)OC(C)(C)C)C(=O)NCc1ccc(S(N)(=O)=O)cc1` (stereo not given): 0.089 µM; `CC(C)(C)OC(=O)NCCCC(=O)Nc1cccc(S(N)(=O)=O)c1`: 1.24 µM; `CC(=O)NC(CCCCNC(=O)OC(C)(C)C)C(=O)NCCc1ccc(S(N)(=O)=O)cc1` (stereo not given): 0.312 µM.
Next, `NCCCC(=O)NCCc1ccc(S(N)(=O)=O)cc1`: 0.0659 µM; `CC(C)(C)OC(=O)NCCCC(=O)NCCc1ccc(S(N)(=O)=O)cc1`: 0.233 µM; `CC(=O)NC(CCCCN/C(=N/C(=O)OC(C)(C)C)NC(=O)OC(C)(C)C)C(=O)NCCc1ccc(S(N)(=O)=O)cc1` (stereo not given): 0.0608 µM.
Compound `CC(C)(C)OC(=O)NCCCC(=O)Nc1ccc(S(N)(=O)=O)cc1` came in with a Ki of 0.056 µM. This Ki and that of the compound before are within 1.5-fold of each other.
Regarding `COC(=O)C(CCCCNC(=O)OCc1ccccc1)NC(=O)c1ccc(S(N)(=O)=O)cc1` (stereo not given), the Ki came to 0.0854 µM.
Next, `CC(=O)NC(CCCCNC(=O)OC(C)(C)C)C(=O)Nc1cccc(S(N)(=O)=O)c1` (stereo not given): 0.0542 µM; `CC(C)(C)OC(=O)NCCCC(=O)NCc1ccc(S(N)(=O)=O)cc1`: 0.49 µM.
In the case of `CC(=O)NC(CCCCN/C(=N/C(=O)OC(C)(C)C)NC(=O)OC(C)(C)C)C(=O)NCc1ccc(S(N)(=O)=O)cc1` (stereo not given) it was 0.0776 µM; in that of `N=C(N)NCCCC(=O)NCCc1ccc(S(N)(=O)=O)cc1`, 0.0401 µM; in that of `N=C(N)NCCCC(=O)NCc1ccc(S(N)(=O)=O)cc1`, 0.887 µM.
Consider `CC(=O)NC(CCCCN)C(=O)NCc1ccc(S(N)(=O)=O)cc1` (stereo not given), for which the Ki came out at 0.0741 µM.
Next, `NCCCC(=O)NCc1ccc(S(N)(=O)=O)cc1`: 0.0427 µM; `CC(=O)NC(CCCCNC(=N)N)C(=O)NCc1ccc(S(N)(=O)=O)cc1` (stereo not given): 0.0807 µM.
